Tests used:
Mus musculus [1] = experiment: Postural effect on caudectomized Swiss albino mouse assessed as time duration of asymmetric posture at 29.8 mg/kg, ip; format: functional; conditions: route intraperitoneal
Procedure, shortened: (§1)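 Male Swiss albino Hale-Stoner mice with a right caudectomy made by suction. A lesion was accepted if the mouse responded to apomorphine 4 weeks after surgery. Compounds were dissolved in 0.9% saline and injected ip at random into groups of six, with a maximum dose of 0.348 mmol/kg. 18 mice were used per compound, and mice were retested after 5–6 day intervals. Onset and duration of the asymmetric posture are reported as mean ± SE from six animals.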

Mus musculus [2] = experiment: Reversal of reserpine-induced catalepsy in ip dosed Swiss albino (CD1) mouse; format: functional
Procedure, shortened: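 Male Swiss albino CD1 mice, 5 weeks old, got reserpine 5 mg/kg ip, then α-MTM 250 mg/kg ip 17 h later, then the test drug ip 4 h after that. Catalepsy was scored by the rubber-stopper test (time to step off the stopper). At least four doses were used, with ≥8 mice per dose. ED50 was taken from a log-probit plot of percent responders against dose.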

Mus musculus [3] = experiment: Postural effect on caudectomized Swiss albino mouse assessed as latency to onset time of asymmetric postural effect at 29.8 mg/kg, ip; format: functional; conditions: route intraperitoneal; procedure, shortened: as §1
Mus musculus [4] = experiment: Toxicity in caudectomized Swiss albino mouse at 44.6 mg/kg, ip; format: organism-based; design: dose 44.6 mg/kg, route intraperitoneal; conditions: in vivo
Mus musculus [5] = experiment: Postural effect on caudectomized Swiss albino mouse assessed as time duration of asymmetric posture at 25.4 mg/kg, ip; format: functional; conditions: route intraperitoneal; procedure, shortened: as §1
Mus musculus [6] = experiment: Postural effect on caudectomized Swiss albino mouse assessed as latency to onset time of asymmetric postural effect at 25.4 mg/kg, ip; format: functional; conditions: route intraperitoneal; procedure, shortened: as §1
Mus musculus [7] = experiment: Postural effect on caudectomized Swiss albino mouse assessed as time duration of asymmetric posture at 50.8 mg/kg, ip; format: functional; conditions: route intraperitoneal
Procedure, shortened: (§2)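 Male Swiss albino Hale-Stoner mice given a right caudectomy by suction. The lesion counted as successful if the mice reacted to apomorphine 4 weeks later. Drug was given ip in 0.9% saline, up to 0.348 mmol/kg, to randomised groups of six, with 5-6 days before reuse. Onset and duration of asymmetric posture are reported as mean ± SE from six animals.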

Mus musculus [8] = experiment: Postural effect on caudectomized Swiss albino mouse assessed as latency to onset time of asymmetric postural effect at 50.8 mg/kg, ip; format: functional; conditions: route intraperitoneal; procedure, shortened: as §1
Mus musculus [9] = experiment: Postural effect on caudectomized Swiss albino mouse assessed as time duration of asymmetric posture at 71.5 mg/kg, ip; format: functional; conditions: route intraperitoneal; procedure, shortened: as §2
Mus musculus [10] = experiment: Postural effect on caudectomized Swiss albino mouse assessed as latency to onset time of asymmetric postural effect at 47.6 mg/kg, ip; format: functional; conditions: route intraperitoneal; procedure, shortened: as §1
Mus musculus [11] = experiment: Postural effect on caudectomized Swiss albino mouse assessed as time duration of asymmetric posture at 23.8 mg/kg, ip; format: functional; conditions: route intraperitoneal; procedure, shortened: as §1
Mus musculus [12] = experiment: Postural effect on caudectomized Swiss albino mouse assessed as latency to onset time of asymmetric postural effect at 71.5 mg/kg, ip; format: functional; conditions: route intraperitoneal; procedure, shortened: as §1
Mus musculus [13] = experiment: Postural effect on caudectomized Swiss albino mouse assessed as time duration of asymmetric posture at 47.6 mg/kg, ip; format: functional; conditions: route intraperitoneal; procedure, shortened: as §1
Mus musculus [14] = experiment: Postural effect on caudectomized Swiss albino mouse assessed as latency to onset time of asymmetric postural effect at 23.8 mg/kg, ip; format: functional; conditions: route intraperitoneal; procedure, shortened: as §1
Mus musculus [15] = experiment: Postural effect on caudectomized Swiss albino mouse assessed as time duration of asymmetric posture at 41 mg/kg, ip; format: functional; conditions: route intraperitoneal; procedure, shortened: as §1
Mus musculus [16] = experiment: Postural effect on caudectomized Swiss albino mouse assessed as latency to onset time of asymmetric postural effect at 27.3 mg/kg, ip; format: functional; conditions: route intraperitoneal; procedure, shortened: as §1
Mus musculus [17] = experiment: Postural effect on caudectomized Swiss albino mouse assessed as time duration of asymmetric posture at 27.3 mg/kg, ip; format: functional; conditions: route intraperitoneal; procedure, shortened: as §1
Mus musculus [18] = experiment: Toxicity in caudectomized Swiss albino mouse at 54.6 mg/kg, ip; format: organism-based; design: dose 54.6 mg/kg, route intraperitoneal; conditions: in vivo
Mus musculus [19] = experiment: Ratio of apomorphine ED50 to compound ED50 for reversal of reserpine-induced catalepsy in ip dosed Swiss albino (CD1) mouse; format: functional
Mus musculus [20] = experiment: Postural effect on caudectomized Swiss albino mouse assessed as latency to onset time of asymmetric postural effect at 41 mg/kg, ip; format: functional; conditions: route intraperitoneal; procedure, shortened: as §1
Mus musculus [21] = experiment: Postural effect on caudectomized Swiss albino mouse assessed as latency to onset time of asymmetric postural effect at 58.4 mg/kg, ip; format: functional; conditions: route intraperitoneal
Procedure, shortened: (§3)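 Male Swiss albino Hale-Stoner mice with right caudectomy by suction, used if responsive to apomorphine 4 weeks post-lesion. Compound in 0.9% saline given ip, maximum 0.348 mmol/kg. 18 mice per compound in random groups of six, retested after 5–6 day intervals. Onset latency and duration of asymmetric posture recorded; mean ± SE from six animals.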

Mus musculus [22] = experiment: Postural effect on caudectomized Swiss albino mouse assessed as time duration of asymmetric posture at 58.4 mg/kg, ip; format: functional; conditions: route intraperitoneal; procedure, shortened: as §3
Mus musculus [23] = experiment: Postural effect on caudectomized Swiss albino mouse assessed as time duration of asymmetric posture at 29.2 mg/kg, ip; format: functional; conditions: route intraperitoneal; procedure, shortened: as §3
Mus musculus [24] = experiment: Postural effect on caudectomized Swiss albino mouse assessed as latency to onset time of asymmetric postural effect at 29.2 mg/kg, ip; format: functional; conditions: route intraperitoneal; procedure, shortened: as §3

Compound `CCCN(CCc1ccc(O)c(O)c1)CCC1CCCCC1.Cl` has a Time (Mus musculus [1]) of 14.1 min, an ED50 (Mus musculus [2]) of 18 mg/kg and a Time (Mus musculus [3]) of 4.2 min. The Activity (Mus musculus [4]) was “Toxic”.

Work on `CCCN(CCc1ccc(O)c(O)c1)CC(C)C.Cl` yielded a Time (Mus musculus [5]) of 18 min, a Time (Mus musculus [6]) of 2.8 min and a Time (Mus musculus [7]) of 39 min. For the same compound, the Time (Mus musculus [8]) was 2.6 min and the ED50 (Mus musculus [2]) was 7.4 mg/kg.

`CCCCN(CC)CCc1ccc(O)c(O)c1.Cl` gave a Time (Mus musculus [9]) of 19.4 min, a Time (Mus musculus [10]) of 2.3 min and a Time (Mus musculus [11]) of 4.2 min. It also gave a Time (Mus musculus [12]) of 5 min, a Time (Mus musculus [13]) of 2.5 min and an ED50 (Mus musculus [2]) of 34 mg/kg. It also gave a Time (Mus musculus [14]) of 2.1 min.

For `Br.CCCCN(CCC)C1CCc2cc(O)c(O)cc2C1` (stereo not drawn), the Time (Mus musculus [15]) was 31.5 min, the Time (Mus musculus [16]) was 2.8 min and the Time (Mus musculus [17]) was 17 min. The ED50 (Mus musculus [2]) was 1.3 mg/kg, the Activity (Mus musculus [18]) was “Toxic” and the “Ratio ED50” value (Mus musculus [19]) was 10. For the same compound, the Time (Mus musculus [20]) was 2 min.

Work on `CCCN(CCc1ccccc1)CCc1ccc(O)c(O)c1.Cl` yielded a Time (Mus musculus [21]) of 3.2 min, a Time (Mus musculus [22]) of 47.4 min and a Time (Mus musculus [23]) of 19.8 min. The Time (Mus musculus [24]) was 4.4 min and the ED50 (Mus musculus [2]) was 7.4 mg/kg.

Reference: ChEMBL document CHEMBL3244330, “Structure--activity relationships of n-substituted dopamine and 2-amino-6,7-dihydroxy-1,2,3,4-tetrahydronaphthalene analogues: behavioral effects in lesioned and reserpinized mice” (J Med Chem, 1979)
